Measurements as given in ChEMBL document CHEMBL2176962, “Repositioning HIV-1 integrase inhibitors for cancer therapeutics: 1,6-naphthyridine-7-carboxamide as a promising scaffold with drug-like properties” (J Med Chem, 2012).

Key:
[1] = target: T1, Human immunodeficiency virus type 1 integrase (Human immunodeficiency virus 1, UniProt Q7ZJM1); assay: Inhibition of HIV1 integrase strand transfer activity using [32P]-labeled linear oligonucleotide substrate
HCT-116 [2] = assay: Cytotoxicity against p53 expressing human HCT116 cells incubated for 72 hrs by MTT assay; type: functional, cell-based; settings: HCT-116, 72 h
How it was run: (§1)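 Cells were kept in DMEM (MDA-MB-435, MCF7, LNCaP) or RPMI (HT29, HCT116) with 10% heat-inactivated FBS and 2 mM L-glutamine, subconfluent and in exponential growth. They were seeded, allowed to adhere overnight, then exposed continuously to compound (10 mM DMSO stock) for 72 h. MTT was added to 0.3 mg/mL final for 3–4 h at 37 °C, formazan was dissolved in DMSO, and absorbance was read at 570 nm. Runs were in triplicate; IC50 came from log concentration versus percent cell kill.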

MDA-MB-435 = assay: Cytotoxicity against human MDA-MB-435 cells incubated for 72 hrs by MTT assay; type: functional, cell-based; settings: MDA-MB-435, 72 h; how it was run: as §1
HCT-116 [3] = assay: Cytotoxicity against p53 deficient human HCT116 cells incubated for 72 hrs by MTT assay; type: functional, cell-based; settings: HCT-116, 72 h; how it was run: as §1
[4] = target: T1, Human immunodeficiency virus type 1 integrase; assay: Inhibition of HIV1 integrase 3'-processing activity using [32P]-labeled linear oligonucleotide substrate
SK-BR-3 = assay: Cytotoxicity against human SKBR3 cells incubated for 72 hrs by MTT assay; type: functional, cell-based; settings: SK-BR-3, 72 h
MCF7 = assay: Cytotoxicity against human MCF7 cells incubated for 72 hrs by MTT assay; type: functional, cell-based; settings: MCF7, 72 h; how it was run: as §1
LNCaP = assay: Cytotoxicity against human LNCAP cells incubated for 72 hrs by MTT assay; type: functional, cell-based; how it was run: as §1
HT-29 = assay: Cytotoxicity against human HT-29 cells incubated for 72 hrs by MTT assay; type: functional, cell-based; settings: HT-29, 72 h; how it was run: as §1
[5] = target: Receptor tyrosine-protein kinase erbB-2 (Homo sapiens) (UniProt P04626); assay: Inhibition of ErbB2 at 10 uM incubated for 60 mins using poly(Glu,Tyr)4:1 substrate and 10 uM ATP by ELISA
How it was run: (§2)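 ELISA with Poly(Glu,Tyr)4:1 (20 μg/mL) precoated as substrate and 10 μM ATP, in 50 mM HEPES pH 7.4, 20 mM MgCl2, 0.1 mM MnCl2, 0.2 mM Na3VO4, 1 mM DTT. Compound was tested at 10 μM, in duplicate. Kinase reaction ran 60 min at 37 °C. Phosphotyrosine was detected with PY99 and HRP anti-mouse IgG, developed with o-phenylenediamine/H2O2, stopped with H2SO4 and read at 492 nm. Inhibition = [1 − A492 treated/A492 control] × 100%. References: lapatinib (ErbB2) and PP2 (Src), each at 10 μM.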

HEY = assay: Cytotoxicity against human HEY cells incubated for 72 hrs by MTT assay; type: functional, cell-based
[6] = Therapeutic index, ratio of CC50 for human C8166 cells to EC50 for HIV1 3B; type: cell-based; settings: read-out: Ratio CC50/EC50
How it was run: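 Therapeutic index was calculated as the C8166 MTT CC50 divided by the HIV-1 IIIB syncytium-reduction EC50.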

[7] = test system: Human immunodeficiency virus 1; assay: Antiviral activity against HIV1 3B infected in human C8166 cells assessed as reduction in virus-induced cytopathogenicity measured after 3 days by syncytium reduction assay; type: functional, organism-based; settings: Human immunodeficiency virus 1, 3B, C8166, 72 h
How it was run: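 C8166 cells (4 × 10⁵ mL⁻¹), grown in RPMI-1640 with 10% heat-inactivated FCS and kept in log phase, infected with HIV-1 IIIB at MOI 0.06 in the presence of serial compound dilutions. AZT served as positive control. After 3 days, syncytia were counted by inverted microscope. EC50 was derived from percent inhibition of syncytium number relative to infected control.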

[8] = Toxicity against human C8166 cells incubated for 72 hrs by MTT assay; type: cell-based
How it was run: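 C8166 cells were seeded with serial compound dilutions in triplicate and incubated at 37 °C, 5% CO2 for 72 h. MTT (5 mg/mL in PBS) was added for 4 h, and formazan was dissolved in 50% DMF-20% SDS. Absorbance was read at 595/630 nm. CC50 was taken from the dose-response curve.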

[9] = target: Proto-oncogene tyrosine-protein kinase Src (Homo sapiens) (UniProt P12931); assay: Inhibition of SRC at 10 uM incubated for 60 mins using poly(Glu,Tyr)4:1 substrate and 10 uM ATP by ELISA; how it was run: as §2
Sequence of Proto-oncogene tyrosine-protein kinase Src (Homo sapiens) (P12931 2-536 limits assumed): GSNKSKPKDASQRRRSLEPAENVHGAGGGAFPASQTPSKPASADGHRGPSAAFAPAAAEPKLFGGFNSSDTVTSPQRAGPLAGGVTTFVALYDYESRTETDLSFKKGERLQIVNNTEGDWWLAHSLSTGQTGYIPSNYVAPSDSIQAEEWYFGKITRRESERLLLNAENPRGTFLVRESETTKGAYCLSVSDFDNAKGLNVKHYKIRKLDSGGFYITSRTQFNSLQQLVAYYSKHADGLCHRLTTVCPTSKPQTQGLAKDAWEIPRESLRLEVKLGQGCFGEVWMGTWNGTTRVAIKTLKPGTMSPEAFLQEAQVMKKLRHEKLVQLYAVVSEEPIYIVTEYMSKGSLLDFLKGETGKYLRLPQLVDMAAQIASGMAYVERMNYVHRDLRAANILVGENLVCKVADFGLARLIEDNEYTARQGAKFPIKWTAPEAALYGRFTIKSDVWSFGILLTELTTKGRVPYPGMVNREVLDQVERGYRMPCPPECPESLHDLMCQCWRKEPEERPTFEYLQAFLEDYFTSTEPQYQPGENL

T1 sequence (Q7ZJM1 whole entry): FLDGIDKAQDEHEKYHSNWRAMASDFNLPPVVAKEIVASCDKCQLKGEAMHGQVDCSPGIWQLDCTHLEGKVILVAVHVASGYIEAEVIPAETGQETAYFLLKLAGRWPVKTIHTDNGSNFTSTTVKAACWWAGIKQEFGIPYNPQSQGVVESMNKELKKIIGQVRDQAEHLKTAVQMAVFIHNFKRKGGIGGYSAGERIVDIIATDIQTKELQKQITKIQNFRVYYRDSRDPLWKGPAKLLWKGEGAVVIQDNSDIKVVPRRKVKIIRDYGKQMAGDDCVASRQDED
Sequence of Receptor tyrosine-protein kinase erbB-2 (Homo sapiens) (P04626 whole entry): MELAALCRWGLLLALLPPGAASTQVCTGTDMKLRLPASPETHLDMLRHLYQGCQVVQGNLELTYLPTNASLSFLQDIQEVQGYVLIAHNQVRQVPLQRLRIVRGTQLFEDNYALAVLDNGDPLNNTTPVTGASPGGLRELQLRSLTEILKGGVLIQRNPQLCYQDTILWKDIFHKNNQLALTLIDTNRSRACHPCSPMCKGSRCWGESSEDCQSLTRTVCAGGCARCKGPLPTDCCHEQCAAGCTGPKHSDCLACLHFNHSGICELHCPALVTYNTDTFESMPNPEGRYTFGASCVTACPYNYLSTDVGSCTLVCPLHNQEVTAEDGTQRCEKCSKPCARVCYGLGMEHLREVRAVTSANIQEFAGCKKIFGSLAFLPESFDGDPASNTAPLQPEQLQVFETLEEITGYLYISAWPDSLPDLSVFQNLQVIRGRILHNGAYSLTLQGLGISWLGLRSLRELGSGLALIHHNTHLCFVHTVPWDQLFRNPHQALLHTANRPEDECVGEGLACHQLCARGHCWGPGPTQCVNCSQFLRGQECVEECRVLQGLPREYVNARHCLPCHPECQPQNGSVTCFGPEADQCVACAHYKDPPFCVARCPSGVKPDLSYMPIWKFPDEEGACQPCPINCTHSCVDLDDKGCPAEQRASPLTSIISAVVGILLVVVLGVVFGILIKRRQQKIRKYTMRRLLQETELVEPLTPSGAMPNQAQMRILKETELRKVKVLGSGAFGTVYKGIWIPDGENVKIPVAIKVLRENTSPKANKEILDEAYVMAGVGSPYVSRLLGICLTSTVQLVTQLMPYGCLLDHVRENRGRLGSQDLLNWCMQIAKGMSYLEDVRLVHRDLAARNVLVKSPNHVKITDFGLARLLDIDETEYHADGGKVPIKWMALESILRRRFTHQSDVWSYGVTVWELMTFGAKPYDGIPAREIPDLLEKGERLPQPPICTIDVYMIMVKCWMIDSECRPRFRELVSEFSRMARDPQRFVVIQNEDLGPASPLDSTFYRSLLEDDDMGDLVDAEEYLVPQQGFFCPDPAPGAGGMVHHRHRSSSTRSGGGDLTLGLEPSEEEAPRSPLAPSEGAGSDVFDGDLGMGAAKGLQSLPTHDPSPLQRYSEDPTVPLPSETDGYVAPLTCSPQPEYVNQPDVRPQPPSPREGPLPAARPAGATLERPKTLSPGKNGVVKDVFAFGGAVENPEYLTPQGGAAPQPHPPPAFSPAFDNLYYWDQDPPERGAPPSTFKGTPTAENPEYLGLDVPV

Row | Compound | IC50 [1] [µM] | IC50 (HCT-116 [2]) [µM] | IC50 (MDA-MB-435) [µM] | IC50 (HCT-116 [3]) [µM] | IC50 [4] [µM] | IC50 (SK-BR-3) [µM] | IC50 (MCF7) [µM] | IC50 (HEY) [µM] | also measured
1 | O=C(NCc1ccc(F)cc1)c1nc(Br)c2cccnc2c1NCCCNc1c(C(=O)NCc2ccc(F)cc2)nc(Br)c2cccnc12 | > 100 | > 20 | > 20 | > 20 | > 100 |  |  |  | 
2 | COC(=O)CNc1c(C(=O)NCc2ccc(F)cc2)nc(Br)c2cccnc12 |  | > 10 | 10 | > 10 |  | 1 | > 10 |  | IC50 (LNCaP): 5 µM; IC50 (HT-29): > 10 µM
3 | COc1cccc(CNC(=O)c2nc(Br)c3cccnc3c2N[C@H]2CC[C@H](N)CC2)c1 |  | 6 | 7 |  |  | 6 |  | 7 | inhibition [5]: 0%
4 | CNCCCNc1c(C(=O)NCc2ccc(F)cc2)nc(Br)c2cccnc12 |  | 9 | 11 | > 10 |  | 1 | > 10 |  | IC50 (LNCaP): 8 µM; IC50 (HT-29): > 10 µM
5 | N[C@H]1CC[C@H](Nc2c(C(=O)NCc3ccc(F)cc3)nc(N3CCCCC3)c3cccnc23)CC1 |  | 8 | 5 | 8.5 |  | > 10 | 5 |  | 
6 | CNc1c(C(=O)NCc2ccc(F)cc2)nc(Br)c2cccnc12 | > 100 | > 20 | > 20 | > 20 | > 100 |  |  |  | 
7 | N[C@H]1CC[C@H](Nc2c(C(=O)NCc3ccc(F)cc3)nc(N3CCCCS3(=O)=O)c3cccnc23)CC1 |  | > 10 | 5 | > 10 |  | 8.5 | 13 |  | IC50 (LNCaP): 8 µM; IC50 (HT-29): > 10 µM
8 | O=C(NCc1ccc(F)cc1)c1nc(Br)c2cccnc2c1NCc1ccc(F)cc1 | > 100 | > 20 | > 20 | > 20 | > 100 |  |  |  | 
9 | COC(=O)c1nc(Br)c2cccnc2c1N[C@H]1CC[C@H](N)CC1 |  |  | > 20 |  |  |  | > 20 | > 20 | 
10 | O=C(NCc1ccc(F)cc1)c1nc(Br)c2cccnc2c1O | 0.5 | > 20 | 15 | > 20 | 14 |  |  |  | selectivity ratio [6]: 7.2; EC50 [7]: 11.1 µM; CC50 at 72 h [8]: 80 µM
11 | N[C@H]1CC[C@H](Nc2c(C(=O)NCc3cccs3)nc(Br)c3cccnc23)CC1 |  |  | 4.1 |  |  |  | 7.3 | 11 | 
12 | N[C@H]1CC[C@H](Nc2c(C(=O)NC3CCCCC3)nc(Br)c3cccnc23)CC1 |  | > 10 | > 10 |  |  | 4.2 | 5.2 | 5.2 | 
13 | N[C@H]1CC[C@H](Nc2c(C(=O)Nc3ccccc3)nc(Br)c3cccnc23)CC1 |  | 2 | 1 |  |  | 2 |  | 1 | inhibition [5]: 0%
14 | C[C@H](NC(=O)c1nc(Br)c2cccnc2c1N[C@H]1CC[C@H](N)CC1)c1ccc(F)cc1 |  | > 10 | > 10 |  |  | 9 |  | > 10 | 
15 | CC(C)(C)n1nc(-c2ccc(Cl)cc2)c2c(N)ncnc21 |  |  |  |  |  |  |  |  | inhibition [9]: 94%
16 | N[C@H]1CC[C@H](Nc2c(C(=O)NCc3cccc(C(F)(F)F)c3)nc(Br)c3cccnc23)CC1 |  |  | 4.2 |  |  |  | 15 | 12 | 
17 | C[C@H](Nc1c(C(=O)NCc2ccc(F)cc2)nc(Br)c2cccnc12)c1ccccc1 | > 111 | > 20 | > 20 | > 20 | > 111 |  |  |  | 
18 | N[C@H]1CC[C@H](Nc2c(C(=O)NCc3ccc4c(c3)OCO4)nc(Br)c3cccnc23)CC1 |  | 7 | 7 |  |  | 6 |  | 4 | inhibition [5]: 0%

Row | Compound | IC50 [1] [µM] | IC50 (HCT-116 [2]) [µM] | IC50 (MDA-MB-435) [µM] | IC50 (HCT-116 [3]) [µM] | IC50 [4] [µM] | IC50 (SK-BR-3) [µM] | IC50 (MCF7) [µM] | IC50 (HEY) [µM] | also measured
19 | O=C(NCCCNc1c(C(=O)NCc2ccc(F)cc2)nc(Br)c2cccnc12)c1ccccc1 |  | > 10 | > 20 | > 10 |  | 1 | 2 |  | IC50 (LNCaP): > 10 µM; IC50 (HT-29): > 10 µM
20 | Nc1cccc(Nc2c(C(=O)NCc3ccc(F)cc3)nc(Br)c3cccnc23)c1 |  | > 10 | 8 | > 10 |  | > 10 | 8 |  | IC50 (LNCaP): 8 µM; IC50 (HT-29): > 10 µM
21 | N[C@H]1CC[C@H](NC(=O)c2nc(Br)c3cccnc3c2NCc2ccc(F)cc2)CC1 |  | 6.4 | 6.6 |  |  | 2.8 |  | 7.1 | inhibition [5]: 3%; inhibition [9]: 0%
22 | CC(C)(C)OC(=O)N1CCC(Nc2c(C(=O)NCc3ccc(F)cc3)nc(Br)c3cccnc23)CC1 |  | > 10 | 20 | 9 |  | 1 | > 10 |  | IC50 (LNCaP): > 10 µM; IC50 (HT-29): > 10 µM
23 | NCCNc1c(C(=O)NCc2ccc(F)cc2)nc(Br)c2cccnc12 | > 100 | > 20 | 12 | > 20 | > 100 |  | 6 |  | 
24 | N[C@H]1CC[C@H](Nc2c(C(=O)NCc3ccccc3)nc(Br)c3cccnc23)CC1 |  | 7 | 7 |  |  | 8 |  | 8 | inhibition [5]: 0%
25 | N[C@H]1CC[C@H](Nc2c(C(=O)NCc3ccc(Oc4ccccc4)cc3)nc(Br)c3cccnc23)CC1 |  |  | 4 |  |  |  | 7.9 | 9 | 
26 | N[C@H]1CC[C@H](Nc2c(C(=O)NCCc3ccccc3)nc(Br)c3cccnc23)CC1 |  | 8.8 | 8 |  |  | 7 |  | 6 | inhibition [5]: 0%
27 | CN(C)c1ccc(CNC(=O)c2nc(Br)c3cccnc3c2N[C@H]2CC[C@H](N)CC2)cc1 |  |  | 4 |  |  |  | 5 | 5.3 | 
28 | C[C@@H](Nc1c(C(=O)NCc2ccc(F)cc2)nc(Br)c2cccnc12)c1ccccc1 | > 111 | > 20 | > 20 | > 20 | > 111 |  |  |  | 
29 | N[C@H]1CC[C@H](Nc2c(C(=O)NCc3ccccn3)nc(Br)c3cccnc23)CC1 |  |  | 4 |  |  |  | 15 | > 20 | 
30 | CS(=O)(=O)CCNCc1ccc(-c2ccc3ncnc(Nc4ccc(OCc5cccc(F)c5)c(Cl)c4)c3c2)o1 |  |  |  |  |  |  |  |  | inhibition [5]: 92%
31 | O=C(NCc1ccc(F)cc1)c1nc(Br)c2cccnc2c1NCc1ccccc1 | > 100 | > 20 | > 20 | > 20 | > 100 |  |  |  | 
32 | C[C@H](CO)Nc1nc(C(=O)NCc2ccc(F)cc2)c(O)c2ncccc12 | 0.2 |  | > 20 |  | 6.9 |  |  |  | selectivity ratio [6]: 1330; EC50 [7]: 0.052 µM; CC50 at 72 h [8]: 69 µM
33 | CC(C)(C)OC(=O)N1CCN(c2c(C(=O)NCc3ccc(F)cc3)nc(Br)c3cccnc23)CC1 |  | > 10 | 10 | > 10 |  | 3 | > 10 |  | IC50 (LNCaP): > 10 µM; IC50 (HT-29): > 10 µM
34 | N[C@H]1CC[C@H](Nc2c(C(=O)NCc3ccco3)nc(Br)c3cccnc23)CC1 |  | > 10 | > 10 |  |  | 10 |  | > 10 | 
35 | O=C(NCc1ccc(F)cc1)c1nc(NCCO)c2cccnc2c1O | 0.3 |  | > 20 |  | 9.5 |  |  |  | selectivity ratio [6]: 3140; EC50 [7]: 0.029 µM; CC50 at 72 h [8]: 91 µM
36 | C[C@@H](CO)Nc1nc(C(=O)NCc2ccc(F)cc2)c(O)c2ncccc12 | 0.3 |  | > 20 |  | 7.8 |  |  |  | selectivity ratio [6]: 4650; EC50 [7]: 0.023 µM; CC50 at 72 h [8]: 107 µM
